CHO parental Ca: counter-screen for OX1R antagonists: effect in parental CHO cells | parental CHO-K1, ATP-induced calcium, Fluo-8 fluorescence | 330,000 compounds, 0.63% hits | inhibition, % at 5.6 µM;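 active = inhibition above that plate's mean sample inhibition plus 3 SD, cut at about 26% in these data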;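 note: 0% = ATP-challenged DMSO wells and 100% = DMSO wells without ATP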
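Test system: untransfected parental CHO cell line; also added: ATP stimulus; dosing: 5.6 µM, single dose; signal: calcium-sensitive Fluo-8 fluorescence; measure: percent inhibition of ATP-evoked calcium rise, normalized to controls; benchmarks: low control ATP plus DMSO, high control DMSO only; replication: one well per compound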
TAAR1 antag: human TAAR1 antagonism | 360,000 compounds, 1.5% hits | AID 624466 | Q96RJ0 | CHO RD-HGA16 TAAR1, Fluo-8 calcium fluorescence, antagonist | inhibition, % at 3 µM;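 active = inhibition above a per-plate cutoff, the mean inhibition of test compounds on that plate plus 3 SD, cut at about 49% in these data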;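 note: 0% = DMSO plus EC80 beta-PEA response and 100% = DMSO alone without agonist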
Target sequence (Q96RJ0 whole entry, looked up): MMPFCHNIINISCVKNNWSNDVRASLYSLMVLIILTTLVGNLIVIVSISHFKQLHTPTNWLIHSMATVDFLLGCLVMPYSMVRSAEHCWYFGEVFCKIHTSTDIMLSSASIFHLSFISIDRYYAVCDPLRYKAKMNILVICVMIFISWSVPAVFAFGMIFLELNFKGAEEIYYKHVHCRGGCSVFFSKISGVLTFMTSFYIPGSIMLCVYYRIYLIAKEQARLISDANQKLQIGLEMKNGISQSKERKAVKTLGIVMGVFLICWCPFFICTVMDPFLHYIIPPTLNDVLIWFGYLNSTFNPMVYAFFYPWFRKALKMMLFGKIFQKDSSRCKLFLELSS
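Material: RD-HGA16 CHO cells with stable hTAAR1 and Gα16; Dosing: single nominal final test compound concentration of 3 µM; Schedule: seeding 17-24 h prior, 75-min 37 °C, 30-min RT dye loading; Detection: kinetic Fluo-8 calcium fluorescence measurement; Measure: % inhibition from peak post-agonist over basal fluorescence ratio; Benchmarks: vehicle and agonist controls.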
TAAR1 agonist: human TAAR1 agonism | Q96RJ0 | CHO RD-HGA16 TAAR1, Fluo-8 calcium fluorescence; vehicle wells 0%, saturating PEA agonist 100% | activation, % at 3 µM | 360,000 compounds, 0.99% hits | AID 624467;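 active = activation above the mean activation of all test compounds in the run plus 3 SD, cut at about 38% in these data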
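Repeats: no replicates (n 1) | Material: CHO-derived RD-HGA16 cells with stable Gα16 and human TAAR1 | Technique: Kinetic Fluo-8 calcium fluorescence | Schedule: 17-24 h seeding, 75 min 37 °C dye, 30 min RT | Evaluation: % activation from peak over basal fluorescence ratio, DMSO-to-PEA scaled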
OX1R antag-1: human HCRTR1 antagonism; 330,000 compounds, 0.43% hits; AID 434989; CHO/OX1R cells, Fluo-8 calcium fluorescence, orexin A; O43613; inhibition, % at 5 µM;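 active = inhibition above its plate's threshold, mean inhibition of all tested compounds on the plate plus 3 SD, cut at about 37% in these data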;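 note: 0% = orexin A challenge wells and 100% = SB-334867-A antagonist wells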
OX1R antag-2: OX1R (human) antagonism; AID 485270; 330,000 compounds, 1.8% hits; OX1R-expressing cells, FRET antagonist read-out; O43613; inhibition, % at 6.6 µM; in the data active = inhibition mostly above about 38%, no sharp cut-off; inactive = mostly below about 40%;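 note: 0% = agonist challenge alone and 100% = reference antagonist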
OX1R Ca confirm: OX1R (human) antagonism, confirmed | shares compounds with OX1R antag-1 | CHO/OX1R cells, orexin A calcium Fluo-8 fluorescence | inhibition, % at 5 µM | 1,100 compounds, 38% hits | AID 492963; in the data active = inhibition above about 29%;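 note: 0% = agonist challenge alone and 100% = reference antagonist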
CHO Ca triplic: counter-screen for OX1R antagonists: effect in parental CHO cells. 1,100 compounds, 9.3% hits. parental CHO-K1, ATP-induced calcium, Fluo-8 fluorescence. AID 492965. shares compounds with OX1R antag-1. inhibition, % at 5.6 µM;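 active = inhibition above a per-plate limit, the mean inhibition of that plate's test compounds plus 3 SD, cut at about 25% in these data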;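 note: 0% = ATP challenge with DMSO and 100% = DMSO without ATP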
* hit, by the source's call; . = not tested or not shown. In the library only some 3.9% were active in any assay of this set; here they are far more common.

SMILES | CHO parental Ca | TAAR1 antag | TAAR1 agonist | OX1R antag-1 | OX1R antag-2 | OX1R Ca confirm | CHO Ca triplic
c1ccc(Cn2cc(CSc3ccccc3)nn2)cc1 | -8 | 0 | 1 | -16 | 31 | . | .
CSc1nnc(C)c(/C=C/Nc2ccc(Cl)cc2)n1 | -20 | 9 | 37 | -21 | 19 | . | .
O=C(CSc1ncnc2c1cnn2CCc1ccccc1)Nc1cccc(C(F)(F)F)c1 | 24 | 60* | 15 | 61* | 38 | -8 | -9
Cc1nnc(N/N=C/c2ccc(Br)cc2)n1N | -4 | -3 | 0 | -2 | 33 | . | .
COC(=O)[C@]12CCCCC=C1N(Cc1ccccc1)C(=O)[C@H](CC(=O)NCc1ccccc1)C2 | . | -7 | 5 | . | . | . | .
CCN(C(=O)CSc1nnc(-c2ccccc2C)n1C)c1c(N)n(Cc2ccccc2)c(=O)[nH]c1=O | . | -4 | 1 | . | . | . | .
CCOC(=O)C1CCCN(C(=O)c2ccc3c(c2)C(C)(C)CCC3(C)C)CC1 (stereo not given) | . | 17 | -2 | . | . | . | .
Cc1ccc2nsnc2c1S(=O)(=O)NCc1cccnc1 | 7 | 7 | 7 | -15 | 38 | . | .
Oc1[nH]c2ccccc2c1N=Nc1ccc(F)cc1 | -2 | 8 | 15 | -13 | 12 | . | .
COc1cccc(CC(=O)OCC(=O)Nc2c(C)nn(-c3ccccc3)c2C)c1 | . | -8 | 6 | . | . | . | .
CCN(CC)c1ccc2c(c1)OC(N)=C(C#N)C2c1cccnc1 (stereo not given) | 20 | -7 | 64* | 29 | 16 | 8 | 10
CCOc1ccc(S(=O)(=O)n2cnc3cc(C)c(C)cc32)cc1 | 1 | -15 | 3 | 60* | 22 | -1 | 59*
COC(=O)[C@H](CC(C)C)NC(=O)NC1CCCc2ccccc21 (stereo not given in full) | 25 | -6 | 6 | 44 | 26 | 23 | 23
CCS(=O)(=O)CCSc1nc2ccccc2s1 | -15 | 17 | 1 | -16 | 14 | . | .
CNC(=S)N(C1=NCC(c2ccc([N+](=O)[O-])cc2)S1)c1ccccc1 (stereo not given) | 12 | -8 | -1 | 20 | 30 | -13 | -11
O=C(Oc1ccc(Cl)c2cccnc12)N1CCCCC1 | -5 | -5 | 17 | 90* | 26 | -15 | -4
Cc1ccc(NC(=O)CSC(C)C(=O)OCc2cc(=O)oc3cc(O)ccc23)cc1 (stereo not given) | . | 23 | 9 | . | . | . | .
Cc1[nH]n(-c2ccccc2)c(=O)c1C=NCc1ccncc1 | -1 | -14 | 0 | -6 | 9 | . | .
CCc1nc2ccc(C(=O)Nc3ccc(OC)c(OC)c3)cn2c1N(CCC(C)C)CCN(C)C | . | -6 | 3 | . | . | . | .
CN(C)c1ccc(-c2sc(Nc3ccccc3)n[n+]2-c2ccc(F)cc2)cc1 | 6 | 17 | 18 | -14 | 4 | . | .
N#Cc1c(NC(=O)CSc2nc(N)cc(=O)[nH]2)sc2c1CCCC2 | 8 | 19 | 0 | 25 | 39 | 7 | 8
O=C(CSc1nc2ccccc2[nH]1)Nc1ccccc1N1CCOCC1 | -1 | -16 | 7 | 38 | 75 | 35* | -9
COc1cc(C(O)c2nc(-c3cccc(C#N)c3)cs2)ccc1F (stereo not given) | . | 3 | 2 | . | . | . | .
C=CCOc1cccc(C(=O)/C=C2/C(=O)Nc3ccccc32)c1 | 19 | 24 | 2 | 35 | 14 | 21 | 19
O=C(COC(=O)c1cccc(S(=O)(=O)N2CCOCC2)c1)Nc1nc(-c2ccccc2Cl)cs1 | 23 | 10 | 11 | 33 | 9 | 36* | 26*
SMILES | CHO parental Ca | TAAR1 antag | TAAR1 agonist | OX1R antag-1 | OX1R antag-2 | OX1R Ca confirm | CHO Ca triplic
CC1(C(=O)NS(=O)(=O)c2cccc(F)c2)CCN1C(=O)CC1CCCC1 (stereo not given) | . | -19 | 1 | . | . | . | .
COCCN(CCOC)C(=O)c1ccc(NS(=O)(=O)c2ccc3[nH]c(=O)[nH]c3c2)cc1 | -5 | -8 | 3 | -2 | 23 | . | .
Cc1ccc(C)c(NS(=O)(=O)c2cc(C(=O)NCCSC3CCCCC3)ccc2C)c1 | -9 | 30 | 2 | 51* | 17 | -1 | -15
CC(C)=CCC/C(C)=C/CNC(=O)C[C@H]1C[C@H](C(=O)N2CCCCC2)[C@@]2(C)c3[nH]c4cc(CCC(=O)N(C)C)ccc4c3CCN2C1=O | -13 | . | . | 49* | 28 | 21 | -11
O=C(CCNC(=O)c1ccc(Br)o1)NC1CCCC1 | -5 | 8 | 5 | 23 | 2 | 7 | -18
O=S(=O)(NCc1ccccc1)c1ccc(NC(=S)NCc2ccco2)cc1 | 13 | 53* | 41* | 30 | -6 | 40* | 22
CC(C)CC1C(=O)N(Cc2cn(CCC3OCCCO3)nn2)CCS(=O)(=O)N1Cc1ccc(-c2ccc(Cl)cc2)cc1 (stereo not given) | . | 9 | 2 | . | . | . | .
O=c1ccc2ccc(OCc3nnc(-c4ccccc4Br)o3)cc2o1 | -24 | 12 | 23 | -20 | 7 | . | .
COc1ccccc1OCCCCCc1c(C)n[nH]c1C | 9 | 14 | 11 | 43 | 19 | 9 | 1
Cc1cccc(OCCCC(=O)Nc2ccc(Cl)c(S(=O)(=O)N3CCOCC3)c2)c1 | -12 | 27 | 7 | 35 | 7 | 7 | 8
CC(=O)Nc1ccc(/C=N\NC(=O)CNS(=O)(=O)c2ccc([N+](=O)[O-])cc2)cc1 | -1 | 11 | 0 | 1 | 35 | . | .
CCCCCCCn1c2c(c(=N)c3ccccc31)CCC2 | 22 | -1 | 5 | 30 | 4 | 14 | 38*
C=CC[C@@H](CC(=O)OC(C)(C)C)C(=O)OC[C@@H]1CCCN1C(=O)[C@@H](CC=C)CC(=O)N[C@@H](CO)Cc1ccccc1 | -34 | 16 | 2 | -15 | 8 | . | .
N#Cc1ccc(-c2cccnc2)nc1SCC(=O)c1ccccc1 | 22 | 15 | 5 | 53* | 22 | 23 | 13
O=c1c(/C=C(\O)c2ccccc2)nc2ccccc2n1-c1ccccc1 | -8 | 2 | 30 | 61* | 27 | -7 | -5
COc1ccc(Cl)cc1NC(=O)c1[nH]c(C)c(C(C)=O)c1C | -4 | -24 | 3 | -10 | 5 | . | .
CCCN1C(=O)/C(=C/C=C2\N(CC)c3ccccc3C2(C)C)SC1=S | 19 | 23 | 26 | 37 | 4 | 55* | 52*
CCCCn1c(N)c(N(CCOC)C(=O)C2CCN(S(=O)(=O)c3ccc(Cl)cc3)CC2)c(=O)[nH]c1=O | -6 | -12 | 0 | -2 | 5 | . | .
CC(C)OC(=O)NCCOC(=O)Nc1ccc(Cl)cc1 | 6 | 16 | 8 | 29 | 4 | 11 | 9
COc1ccc(-c2cn[nH]c2-c2ccc(OCC(=O)NN)cc2O)cc1 | . | 5 | 2 | . | . | . | .

Screening results: PubChem BioAssay, The Scripps Research Institute Molecular Screening Center
